In publication PMC11604526 (Cell Reports Medicine, 2024):
“Also recorded” adds a separate entry of the source.

Columns and labels:
GAT-1-Synt1A complex = GAT-1-Synt1A complex (Mus musculus, UniProt P31648); type: in vivo; details: intranasally given days 5-11 after photothrombotic stroke; n = 5
Outline: (§1)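 Dissected tissue was lysed on ice for 30 min in ice-cold RIPA buffer (50 mM Tris-HCl pH 7.4, 150 mM NaCl, 1 mM EDTA, 1% NP-40, 0.1% SDS, 0.5% deoxycholate, protease inhibitors). Lysates were spun at 12,000 ×g for 15 min at 4°C, and supernatant was precleared 1 h at 4°C with protein G magnetic beads before co-IP. Blots were probed with anti-GAT-1 (1:4000) and anti-syntaxin1A (1:4000).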

[1] = test system: mice with photothrombotic stroke; assay: Motor function; type: in vivo, mouse
Outline: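 Photothrombotic stroke was induced with rose bengal, holding body temperature at 37 ± 0.5°C. For grid walking, each mouse walked freely for 5 min on a wire grid 50 cm high. For the cylinder task, mice explored a clear cylinder (15 cm tall, 10 cm diameter) for 5 min, and only rears with both forelimbs clearly visible were timed. Tests ran 7 days before stroke and at set days after stroke.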

GAT-1 [2] = biological target: GAT-1 (Mus musculus, UniProt P31648); assay: 3H-GABA uptake assay in cultured neurons; type: cell-based; details: 1 h drug preincubation; 10 nM 3H-GABA + 30 μM GABA, 37°C 1 h; n = 5
Outline: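 Primary cortical neurons from E16 mice were grown on poly-L-ornithine in Neurobasal with 2% B27. Cells were rinsed twice in 37°C HBSS, equilibrated 10 min, then preincubated 1 h in drug-containing HBSS. Uptake was started with 3H-GABA (10 nM final) plus unlabeled GABA (30 μM final), 37°C for 1 h. It was stopped by three ice-cold HBSS washes, solubilised in 0.1 M NaOH, and read by scintillation counting plus BCA protein assay. Analysis used a two-tailed t test.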

GAT-1 [3] = assay: 3H-GABA uptake in HEK293 cells overexpressing GAT-1; type: cell-based; details: n = 5
Outline: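 HEK293 cells were kept in MEM with 10% FBS and transduced with lentiviral GAT-1-EGFP. These GAT-1-overexpressing cells were incubated with peptide (100 nM), or with the mutant control peptide at the same concentration, before 3H-GABA uptake was measured.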

[4] = test system: extracellular GABA ([GABA]o); assay: Extracellular GABA in peri-infarct cortex; type: in vivo, mouse; details: intranasal administration; Figure S6A; n = 5
Outline: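 A CMA7 microdialysis probe was placed in peri-infarct cortex (AP 0, ML −0.65, DV −1.5 mm from bregma). It was perfused at 1 μL/min with bicarbonate-buffered saline containing 10 mM glucose. Dialysate was collected in 20-min fractions over 2 h, and the second fraction was analysed. GABA was measured by ELISA (activator, 37°C for 15 min in the dark, stop solution, A450).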

[5] = test system: layer 5 peri-infarct pyramidal neurons; assay: Whole-cell recordings in acute brain slices from treated mice; type: in vivo, mouse; details: intranasal administration
[6] = test system: pyramidal neurons in the peri-infarct cortex; assay: Fiber photometry of GCaMP6s Ca2+ signal; type: in vivo, mouse; details: intranasal administration; Figures S6F, S6G
Outline: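 AAV-CaMKII-GCaMP6s was injected into the peri-infarct cortex (AP 0, ML −2.0, DV −1.3 mm from bregma). An optical fibre (230 μm OD, 0.37 NA) was implanted at the same site. GCaMP6s fluorescence was excited with a 488 nm LED at 20 μW at the fibre tip and recorded by fibre photometry.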

rats subjected to tMCAO [7] = assay: Sensorimotor function after tMCAO; type: in vivo; details: rat tMCAO, intranasal days 5-11 after stroke
Outline: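 For grid walking, rats walked 5 min on a wire grid 60 cm high. For the cylinder task, rats explored a cylinder (30 cm tall, 20 cm diameter) for 5 min. For sticky tape, rats were handled 30 min/day for 3 days first. Ratio of interest = seconds attending to stimulus/30, averaging the best two trials. Sticky-tape ratio = left forepaw ratio/right forepaw ratio.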

rats subjected to tMCAO [8] = assay: Morris water maze after tMCAO; type: in vivo; details: rat tMCAO, intranasal days 5-11
Outline: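 Rats were habituated to the maze (180 cm diameter, opacified water, drained daily) 1 day beforehand. In learning trials, rats swam up to 60 s to reach a hidden platform 1.2 cm below the surface. A probe trial without the platform ran 24 h after the last learning trial. Swimming was recorded by overhead video tracking.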

[9] = Concentration of ZLQ-3-1 in brain tissue; type: in vivo, rat; details: intranasal delivery; brain homogenate, LC-MS/MS
Outline: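 Brain tissue was quantified by LC-MS/MS with verapamil run alongside. The test compound eluted at 1.45 min and verapamil at 1.65 min.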

GAT-1-Synt1A interaction = GAT-1-Synt1A interaction (Rattus norvegicus, UniProt P23978); assay: Co-IP of Synt1A-GAT-1 complexes after tMCAO; type: in vivo; details: intranasally given days 5-11 after stroke
Outline: as §1

[10] = test system: extracellular GABA ([GABA]o); assay: Extracellular GABA after tMCAO; type: in vivo, rat; details: intranasal delivery; Figure 6F; n = 5
infarct volume = assay: Infarct volume; type: in vivo; details: Nissl staining 12 days after stroke; n = 8
Outline: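 Coronal 40 μm vibratome sections were stained in Nissl solution at 40°C for 10 min. Infarct size was measured on microscope images.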

mice [11] = assay: Open field test; type: in vivo, mouse; details: 5 min; n = 14
mice [12] = assay: Conditioned place preference; type: in vivo, mouse; details: n = 10
Outline: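 During pretest and test, mice had free access to both chambers for 15 min. Vehicle-group mice received vehicle injections morning and afternoon; all other steps matched the compound group. Apparatus was cleaned with 75% alcohol after each pretest, training and test session.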

[13] = 5 mg/kg intranasally days 5-11 after stroke, test day 12

Q: Which results are given for “Glucose-D-Arg-Dmt-Cha-D-Lys-D-Arg-NH2 [ZLQ-3-1]”?
A: stroke-induced GAT-1-Synt1A interaction, intranasal dosing (GAT-1-Synt1A complex): reversed stroke-induced GAT-1-Synt1A interaction; impairment of motor functions, intranasal 5 mg/kg [1, 13]: attenuated the impairment of motor functions; motor functional recovery of ZLQ-3-1-treated versus ZLQ-3-treated mice [1, 13]: better motor functional recovery than ZLQ-3-treated mice; impairment of motor functions, intraperitoneal dosing ([1]; 2.5, 5, 10, or 20 mg/kg i.p. days 5-11 after stroke, test day 12): attenuated the impairment of motor functions dose dependently; long-term motor functional recovery, WT mice ([1]; intranasal treatment days 5-11 after stroke, Figure S5K): long-lasting motor functional recovery effects; 3H-GABA uptake in cultured neurons (GAT-1 [2]): significantly increased ^3H-GABA uptake; reuptake of GABA by GAT-1, HEK293 cells overexpressing GAT-1 (GAT-1 [3]): did not directly affect the reuptake of GABA by GAT-1; stroke-induced increase in extracellular GABA [4]: reversed stroke-induced increases in extracellular GABA; stroke-induced increase in tonic inhibition ([5]; Figures S6B, S6C): reversed stroke-induced increases; inhibitory synaptic transmission (sIPSC) ([5]; Figures S6D, S6E): increased inhibitory synaptic transmission; stroke-induced decline in cortical excitability, WT mice [6]: prevented stroke-induced decline in cortical excitability; foot faults in the grid-walking task (rats subjected to tMCAO [7]): decreased foot faults; forelimb sticky-tape ratio in modified sticky-tape test (rats subjected to tMCAO [7]): increased forelimb sticky-tape ratio; forelimb symmetry index in the cylinder task (rats subjected to tMCAO [7]): decreased; somatosensory and motor functions (rats subjected to tMCAO [7]; tests days 4, 12, 19, 26): significantly improved somatosensory and motor functions; swimming speed (rats subjected to tMCAO [8]): did not affect swimming speed; target entries in the probe test (rats subjected to tMCAO [8]): increased target entries; time spent in target quadrant in the probe test (rats subjected to tMCAO [8]): increased; latency (time to reach the platform) (rats subjected to tMCAO [8]; training trials): significantly decreased latency; brain exposure of ZLQ-3-1 (time course of concentrations in brain tissue) [9]: rapid and long-lasting brain exposure; also recorded: high brain exposure; stroke-induced GAT-1-Synt1A interaction in the hippocampus (GAT-1-Synt1A interaction): reversed stroke-induced GAT-1-Synt1A interaction; stroke-induced GAT-1-Synt1A interaction in the peri-infarct cortex (GAT-1-Synt1A interaction): reversed stroke-induced GAT-1-Synt1A interaction; stroke-induced increase in [GABA]o in the peri-infarct cortex [10]: reversed; infarct volume (infarct volume): did not change infarct volume; locomotor activity (open field test: total distance, velocity) (mice [11]): did not affect locomotor activity; conditioned place preference (mice [12]): did not affect
